697 NFkB inh – lowers PMA/ionomycin-induced NF-kB signal in 697 B cells | 697 B-cell NF-kB luciferase reporter, 16 h | inhibition, % at 4 µM | 330,000 compounds, 0.33% hits | AID 435022; in the data active means inhibition above about 35%
NR2E3 ag-1 – activates human photoreceptor nuclear receptor NR2E3; AID 2300; inhibition of corepressor binding, % at 4.78 µM; GST-NR2E3/biotin-RetCOR TR-FRET, 1536-well; 320,000 compounds, 0.12% hits; Q9Y5X4;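 active means percent inhibition above the cutoff of mean plus 3 SD of all tested compounds, set per screening campaign, cut at about 20% in these data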;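 further: 0% = DMSO wells and 100% = biotin wells as full block of FRET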
Target sequence (Q9Y5X4 whole entry, looked up): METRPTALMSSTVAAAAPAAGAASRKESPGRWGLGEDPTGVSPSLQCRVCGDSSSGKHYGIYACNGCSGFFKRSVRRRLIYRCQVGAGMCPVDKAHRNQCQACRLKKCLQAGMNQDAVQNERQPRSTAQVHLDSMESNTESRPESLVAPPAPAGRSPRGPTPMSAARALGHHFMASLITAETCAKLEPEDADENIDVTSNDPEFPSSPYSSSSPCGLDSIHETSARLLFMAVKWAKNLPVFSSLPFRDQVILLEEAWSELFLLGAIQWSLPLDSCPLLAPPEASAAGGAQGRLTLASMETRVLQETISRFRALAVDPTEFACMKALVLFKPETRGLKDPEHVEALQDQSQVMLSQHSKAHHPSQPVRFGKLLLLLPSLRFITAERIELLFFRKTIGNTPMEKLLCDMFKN
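System: GST-tagged NR2E3 plus biotinylated RetCOR corepressor; Amount: 1.35 nM GST-tagged NR2E3 final; Dosing: single nominal compound dose of 4.8 µM; Schedule: 5 h incubation at 4 °C; Technique: TR-FRET with europium anti-GST and streptavidin-D2, 340 nm excitation; Controls: biotin wells as high control, 0.6% DMSO wells as low control.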
Jurkat NFkB inh – lowers PMA/ionomycin-induced NF-kB signal in Jurkat cells | PMA/ionomycin-induced NF-kB luciferase reporter, luminescence | inhibition, % at 4 µM | 330,000 compounds, 0.53% hits; in the data active means inhibition above about 50%
Gli-Sufu antag – antagonists of Gli-Sufu signaling; Sufu-KO-LIGHT fibroblasts, Gli luciferase reporter luminescence; inhibition, % at 5 µM; 340,000 compounds, 0.74% hits;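 active means inhibition above about 55%, limit read from the data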;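 further: 0% = DMSO-treated cells and 100% = wells with medium but no cells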
GalR3 antagonist – antagonists of human GalR3; O60755; HEK293 GalR3-CNG cAMP membrane potential fluorescence; galR3 body fused to GalR1 C-terminus; inhibition, % at 3 µM; 360,000 compounds, 0.44% hits; AID 651719;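 active means inhibition above the screen-wide average plus 3 SD, cut at about 13% in these data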;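 further: forskolin and galanin both at EC90 stimulate the cells; cAMP rise reported by CNG channel membrane potential dye signal; 0% = forskolin plus galanin with DMSO and 100% = forskolin alone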
NR2E3 ag-2 – human photoreceptor-specific nuclear receptor agonism; AID 602229; inhibition of corepressor binding, % at 3.98 µM; CHO-S Gal4-NCOR/VP16-NR2E3 two-hybrid, luciferase; 360,000 compounds, 0.35% hits; Q9Y5X4;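 active means inhibition above the mean of all tested compounds plus 3 SD, cut at about 70% in these data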;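 further: 0% = DMSO with NR2E3 transfected cells and 100% = cells lacking NR2E3 construct; higher means lower luciferase signal from less NR2E3 corepressor binding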
Gli antag conf – Gli-SUFU antagonism confirmation, single concentration. shares compounds with Gli-Sufu antag. Sufu-KO-LIGHT cells, Gli luciferase reporter, luminescence. inhibition, % at 5 µM. 2,500 compounds, 40% hits;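 active means mean inhibition at 5 µM reaching about 45%, limit read from the data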;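 further: plate controls were DMSO-treated cells for no effect and wells lacking cells for full effect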
Gli cytotox – counter-screen for Gli-SUFU antagonists: cytotoxicity | shares compounds with Gli-Sufu antag | Sufu-KO-LIGHT cells cytotoxicity, ATP luminescence | cytotoxicity, % at 5 µM | 2,500 compounds, 32% hits;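 active means mean cytotoxicity at 5 µM above about 25%, limit read from the data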;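 further: cells exposed to compound overnight for roughly 16 to 18 hours; plate controls were DMSO wells with cells for no effect and medium without cells for full effect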
Wnt3a cs – Wnt3a reporter inhibition counter-screen; 2,500 compounds, 20% hits; Wnt-LIGHT cells, Wnt3a-driven luciferase reporter, luminescence; shares compounds with Gli-Sufu antag; AID 651995; inhibition, % at 6.25 µM;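 active means mean inhibition above about 25%, limit read from the data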
The depositor's hits bear a star; x = not tested or not shown. Hits are enriched below; roughly 1.8% of the tested compounds scored in any of these assays.

SMILES	697 NFkB inh	NR2E3 ag-1	Jurkat NFkB inh	Gli-Sufu antag	GalR3 antagonist	NR2E3 ag-2	Gli antag conf	Gli cytotox	Wnt3a cs
O=C(NCC1CCCO1)c1nn2c(C(F)(F)F)cc(-c3ccc(Br)o3)nc2c1Br (stereo not drawn)	19	0	8	56*	-6	-11	18	15	-2
O=C(COc1ccccc1)Nc1ccc(OC(F)(F)C(F)F)c(NC(=O)COc2ccccc2)c1	12	-2	-29	61*	-6	-13	4	2	-57
COc1ccccc1OCCNC(=O)C1CC(=O)N(c2cccc(SC)c2)C1 (stereo not drawn)	-23	1	-17	95*	0	43	28	20	-26
CCNC(=S)N(CCc1cccc(C)c1)Cc1cc2cc(OC)c(OC)cc2[nH]c1=O	4	1	-13	52	-2	-11	14	25	-22
Cc1ccc(NS(=O)(=O)c2cc([N+](=O)[O-])ccc2NNC(=S)Nc2cc(C)ccc2C)c(C)c1	-8	-2	11	62*	-11	16	51*	4	62*
CC1=C(C(=O)OC(C)C)C(c2ccccc2)NC(=O)N1C (stereo not drawn)	2	0	5	57*	-11	4	26	1	-9
Cc1[nH]nc2c1C(c1cccc(C(F)(F)F)c1)N(Cc1ccccc1)C2=O (stereo not drawn)	x	x	x	x	-7	x	x	x	x
Cc1ccc(-n2c(C)cc(C3=NNC(=NC4CC4)SC3)c2C)cc1C	-40	4	-52	60*	5	-46	67*	29*	71*
COC(=O)c1ccc2nc(-c3ccc(OC)c(OC)c3)c(Cc3ccccc3C(F)(F)F)n2c1	x	x	x	x	-2	x	x	x	x
CCOC(=O)C1(CCOc2ccccc2)CCN(Cc2cc(OC)c3c(c2)OCO3)CC1	-13	-1	27	54	-8	-24	16	9	-20
COc1ccc(-c2cn(-c3ccc(Br)cc3)c3[n+]2CCS3)cc1	-20	0	11	74*	-1	-21	76*	24	61*
Nc1nc2nccc(-c3cccnc3)n2n1	8	2	-20	95*	-4	9	11	12	1
CCOC(=O)N1CCC(N2Cc3cccc(C(=O)Nc4ccccc4OC)c3C2=O)CC1	8	-1	13	17	-2	-22	x	x	x
CCOc1ccccc1N(C)S(=O)(=O)c1ccc2c(c1)CC(C)N2C(=O)C1CC1 (stereo not drawn)	-20	-1	3	60*	-6	-21	16	12	-46
COc1ccc(/C=C/c2cccc[n+]2C)c(O)c1	-38	-4	-28	34	-3	-32	x	x	x
CN1CCN(C(=O)c2ccc3c(c2)N(C)C(=O)/C(=C/c2cccc(Cl)c2)S3)CC1	-20	1	4	4	-1	-14	x	x	x
C=CCSc1nccc(-c2nn(-c3ccc(C)cc3)ccc2=O)n1	-60	1	50	-23	4	-79	x	x	x
COc1cc(CNCc2ccccn2)ccc1OCC(=O)NC1CCCCC1	2	-3	4	68*	-11	-16	9	-12	-7
COC(=O)Cn1ncc2c3ccccc3n(C)c2c1=O	2	2	-11	7	2	-39	x	x	x
CCCN(C(=O)C1CCCN(c2ncnc3c2nc2n3CCCCC2)C1)c1ccccc1C (stereo not drawn)	x	x	x	x	0	x	x	x	x
Cc1sc2ncnc(N3CCN(S(=O)(=O)c4ccccc4)CC3)c2c1C	-11	4	4	60*	x	1	54*	26*	30*
O=C1NCCCN1Cc1ccc(F)cc1	10	1	5	5	-6	-15	x	x	x
Cc1onc(-c2c(F)cccc2Cl)c1C(=O)OCC(=O)Nc1cccc(S(=O)(=O)N(C)C)c1	x	x	x	53	2	13	12	6	-50
CCN(CC)CCCNC(=O)Cn1cnc2sc(C)c(S(=O)(=O)N3CCC(C)CC3)c2c1=O	-6	-1	-5	-1	-7	11	x	x	x
COc1ccc(OC)c(CN2CCCCCC2)c1	17	0	0	6	-1	-1	x	x	x
SMILES	697 NFkB inh	NR2E3 ag-1	Jurkat NFkB inh	Gli-Sufu antag	GalR3 antagonist	NR2E3 ag-2	Gli antag conf	Gli cytotox	Wnt3a cs
Cc1cc(N2CCN(C(=O)OC(C)(C)C)C[C@@H]2C)ccc1N1CCN(Cc2ccccc2)[C@@H](C)C1	x	x	x	x	-7	x	x	x	x
COc1ccccc1Nc1nc(-c2c(C)nc3ncccn23)cs1	x	x	x	55*	-6	46	68*	59*	28*
Cc1nnc(NC(=O)CSc2nc3ccccc3o2)s1	3	-1	4	-2	-2	4	x	x	x
CCN(CC)S(=O)(=O)c1ccc(S(=O)(=O)N2CCCC(C(=O)NC3CC3)C2)cc1 (stereo not drawn)	-9	4	32	60*	-7	-13	46*	11	9
COc1ccc(-c2cc(C)no2)cc1S(=O)(=O)NCC(C)c1ccccc1 (stereo not drawn)	-7	6	-11	76*	-4	16	27	7	-39
COc1ccc(S(=O)(=O)Cc2ccc(C(=O)N3CCN(c4ccc(Cl)cc4)CC3)o2)cc1	-8	2	16	52	0	18	18	11	-29
CC(=O)c1ccc(-n2cc(-c3ccc(C(C)(C)C)cc3)[n+]3c2SCCC3)cc1	-39	3	10	73*	2	-5	65*	22	-51
Cc1c(CCOC(=O)CC23CC4CC(CC(C4)C2)C3)sc[n+]1Cc1ccccc1	-24	4	7	54	0	-21	58*	32*	-49
CCN(CC)S(=O)(=O)c1ccc(N2CCOCC2)c(NC(=O)CCOc2ccccc2)c1	1	2	-1	6	-1	-1	x	x	x
CS(=O)(=O)c1ccc(C(=O)OCC(=O)NC(=O)C2CCCCC2)cc1[N+](=O)[O-]	3	0	-3	65*	-14	-16	14	3	9
CC(C)C(=O)N1CCN(c2ccccc2NC(=O)COc2ccccc2)CC1	-7	-1	7	54	-2	-41	28	10	-22
CC(C(c1cccs1)c1c(N)n(C)c(=O)n(C)c1=O)[N+](=O)[O-] (stereo not drawn)	8	4	-30	-2	1	16	x	x	x
O=C(c1cc(F)ccc1F)N1CCC(N2CCC(C(=O)N3CCCC3)CC2)CC1	-9	-1	0	57*	2	-37	13	18	-19
